What was measured:
Type in all cases: functional
HL-60(TB) = test: Cytotoxicity against human HL-60(TB) cells assessed as growth inhibition after 48 hrs by SRB assay; settings: HL-60, 48 h
Summary of the method: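 NCI 60-cell panel, leukemia subpanel. Five-dose screen at 10-fold dilutions from 10−4 to 10−8 M with 48 h drug exposure. GI50 is the molar concentration giving 50% reduction in net cell growth compared with cell numbers on day 0.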

K562 = test: Cytotoxicity against human K562 cells assessed as growth inhibition after 48 hrs by SRB assay; settings: K562, 48 h
Summary of the method: (§1)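 NCI 60-cell panel; compounds passing a single-dose screen (10−5 M, 48 h) were tested at five 10-fold dilutions (10−4 to 10−8 M) with 48 h drug exposure. GI50 is the molar concentration giving 50% reduction in net cell growth relative to cell numbers on day 0.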

MOLT-4 = test: Cytotoxicity against human MOLT4 cells assessed as growth inhibition after 48 hrs by SRB assay; settings: MOLT-4, 48 h; summary of the method: as §1
RPMI-8226 = test: Cytotoxicity against human RPMI8226 cells assessed as growth inhibition after 48 hrs by SRB assay; settings: RPMI-8226, 48 h; summary of the method: as §1
NCI-H226 = test: Cytotoxicity against human NCI-H226 cells assessed as growth inhibition after 48 hrs by SRB assay; settings: NCI-H226, 48 h; summary of the method: as §1
NCI-H23 = test: Cytotoxicity against human NCI-H23 cells assessed as growth inhibition after 48 hrs by SRB assay; settings: NCI-H23, 48 h; summary of the method: as §1
NCI-H460 = test: Cytotoxicity against human NCI-H460 cells assessed as growth inhibition after 48 hrs by SRB assay; settings: NCI-H460, 48 h; summary of the method: as §1
HCC 2998 = test: Cytotoxicity against human HCC2998 cells assessed as growth inhibition after 48 hrs by SRB assay; settings: HCC 2998, 48 h; summary of the method: as §1
[1] = Cytotoxicity against human HCT116 cells assessed as growth inhibition after 48 hrs by SRB assay; settings: HCT-116, 48 h; summary of the method: as §1
[2] = Cytotoxicity against human HCT15 cells assessed as growth inhibition after 48 hrs by SRB assay; settings: HCT-15, 48 h; summary of the method: as §1
HT-29 = test: Cytotoxicity against human HT-29 cells assessed as growth inhibition after 48 hrs by SRB assay; settings: HT-29, 48 h; summary of the method: as §1
KM12 = test: Cytotoxicity against human KM12 cells assessed as growth inhibition after 48 hrs by SRB assay; settings: KM12, 48 h; summary of the method: as §1
SW-620 = test: Cytotoxicity against human SW620 cells assessed as growth inhibition after 48 hrs by SRB assay; settings: SW-620, 48 h
SF-268 = test: Cytotoxicity against human SF268 cells assessed as growth inhibition after 48 hrs by SRB assay; settings: SF-268, 48 h; summary of the method: as §1
SF-295 = test: Cytotoxicity against human SF295 cells assessed as growth inhibition after 48 hrs by SRB assay; settings: SF-295, 48 h; summary of the method: as §1
SF-539 = test: Cytotoxicity against human SF539 cells assessed as growth inhibition after 48 hrs by SRB assay; settings: SF-539, 48 h; summary of the method: as §1
SNB-19 = test: Cytotoxicity against human SNB19 cells assessed as growth inhibition after 48 hrs by SRB assay; settings: SNB-19, 48 h; summary of the method: as §1
SNB-75 = test: Cytotoxicity against human SNB75 cells assessed as growth inhibition after 48 hrs by SRB assay; settings: SNB-75, 48 h
U-251 = test: Cytotoxicity against human U251 cells assessed as growth inhibition after 48 hrs by SRB assay; settings: U-251, 48 h
LOX IMVI = test: Cytotoxicity against human LOXIMVI cells assessed as growth inhibition after 48 hrs by SRB assay; summary of the method: as §1
M14 = test: Cytotoxicity against human M14 cells assessed as growth inhibition after 48 hrs by SRB assay; settings: M14, 48 h; summary of the method: as §1
MDA-MB-435 = test: Cytotoxicity against human MDA-MB-435 cells assessed as growth inhibition after 48 hrs by SRB assay; settings: MDA-MB-435, 48 h; summary of the method: as §1
SK-MEL-5 = test: Cytotoxicity against human SK-MEL-5 cells assessed as growth inhibition after 48 hrs by SRB assay; settings: SK-MEL-5, 48 h; summary of the method: as §1
[3] = Cytotoxicity against human UACC62 cells assessed as growth inhibition after 48 hrs by SRB assay; settings: UACC-62, 48 h
IGROV-1 = test: Cytotoxicity against human IGROV1 cells assessed as growth inhibition after 48 hrs by SRB assay; settings: IGROV-1, 48 h; summary of the method: as §1
[4] = Cytotoxicity against human OVCAR3 cells assessed as growth inhibition after 48 hrs by SRB assay; settings: OVCAR-3, 48 h; summary of the method: as §1
[5] = Cytotoxicity against human OVCAR4 cells assessed as growth inhibition after 48 hrs by SRB assay; settings: OVCAR-4, 48 h; summary of the method: as §1
[6] = Cytotoxicity against human OVCAR5 cells assessed as growth inhibition after 48 hrs by SRB assay; settings: OVCAR-5, 48 h; summary of the method: as §1
[7] = Cytotoxicity against human OVCAR8 cells assessed as growth inhibition after 48 hrs by SRB assay; settings: OVCAR-8, 48 h; summary of the method: as §1
[8] = Cytotoxicity against human NCI-ADR-RES cells assessed as growth inhibition after 48 hrs by SRB assay; summary of the method: as §1
SK-OV-3 = test: Cytotoxicity against human SKOV3 cells assessed as growth inhibition after 48 hrs by SRB assay; settings: SK-OV-3, 48 h; summary of the method: as §1
786-0 = test: Cytotoxicity against human 786-0 cells assessed as growth inhibition after 48 hrs by SRB assay; settings: 786-0, 48 h; summary of the method: as §1
A498 = test: Cytotoxicity against human A498 cells assessed as growth inhibition after 48 hrs by SRB assay; settings: A498, 48 h; summary of the method: as §1
RXF 393 = test: Cytotoxicity against human RXF393 cells assessed as growth inhibition after 48 hrs by SRB assay; settings: RXF 393, 48 h; summary of the method: as §1
SN12C = test: Cytotoxicity against human SN12C cells assessed as growth inhibition after 48 hrs by SRB assay; summary of the method: as §1
TK-10 = test: Cytotoxicity against human TK10 cells assessed as growth inhibition after 48 hrs by SRB assay; settings: TK-10, 48 h
[9] = Cytotoxicity against human UO31 cells assessed as growth inhibition after 48 hrs by SRB assay; settings: UO-31, 48 h
[10] = Cytotoxicity against human PC3 cells assessed as growth inhibition after 48 hrs by SRB assay; settings: PC-3, 48 h; summary of the method: as §1
DU-145 = test: Cytotoxicity against human DU145 cells assessed as growth inhibition after 48 hrs by SRB assay; settings: DU-145, 48 h; summary of the method: as §1
MCF7 = test: Cytotoxicity against human MCF7 cells assessed as growth inhibition after 48 hrs by SRB assay; settings: MCF7, 48 h; summary of the method: as §1
MDA-MB-231 = test: Cytotoxicity against human MDA-MB-231 cells assessed as growth inhibition after 48 hrs by SRB assay; settings: MDA-MB-231, 48 h; summary of the method: as §1
[11] = Cytotoxicity against human Hs578T cells assessed as growth inhibition after 48 hrs by SRB assay; settings: Hs-578T; summary of the method: as §1
BT-549 = test: Cytotoxicity against human BT549 cells assessed as growth inhibition after 48 hrs by SRB assay; settings: BT-549, 48 h; summary of the method: as §1

Q: With `COc1cc(/C(C#N)=C/c2coc3ccccc23)cc(OC)c1OC` as the compound, how does the GI50 (HL-60(TB)) read?
A: 1030 nM

Q: What about the GI50 (K562) of the same compound?
A: 513 nM

Q: And the GI50 (MOLT-4)?
A: 3820 nM

Q: And the GI50 (RPMI-8226)?
A: 2470 nM

Q: And the GI50 (NCI-H226)?
A: 6200 nM

Q: And the GI50 (NCI-H23)?
A: 4580 nM

Q: And the GI50 (NCI-H460)?
A: 839 nM

Q: And the GI50 (HCC 2998)?
A: 4130 nM

Q: And the GI50 [1]?
A: 517 nM

Q: And the GI50 [2]?
A: 492 nM

Q: What about the GI50 (HT-29) of the same compound?
A: 394 nM

Q: And the GI50 (KM12)?
A: 586 nM

Q: What about the GI50 (SW-620) of the same compound?
A: 504 nM

Q: And the GI50 (SF-268)?
A: 4790 nM

Q: What about the GI50 (SF-295) of the same compound?
A: 446 nM

Q: What about the GI50 (SF-539) of the same compound?
A: 442 nM

Q: What about the GI50 (SNB-19) of the same compound?
A: 3630 nM

Q: And the GI50 (SNB-75)?
A: 769 nM

Q: What about the GI50 (U-251) of the same compound?
A: 605 nM

Q: And the GI50 (LOX IMVI)?
A: 993 nM

Q: And the GI50 (M14)?
A: 667 nM

Q: And the GI50 (MDA-MB-435)?
A: 278 nM

Q: And the GI50 (SK-MEL-5)?
A: 336 nM

Q: What about the GI50 [3] of the same compound?
A: 519 nM

Q: What about the GI50 (IGROV-1) of the same compound?
A: 3060 nM

Q: And the GI50 [4]?
A: 277 nM

Q: What about the GI50 [5] of the same compound?
A: 2610 nM

Q: What about the GI50 [6] of the same compound?
A: 3330 nM

Q: What about the GI50 [7] of the same compound?
A: 2900 nM

Q: What about the GI50 [8] of the same compound?
A: 382 nM

Q: What about the GI50 (SK-OV-3) of the same compound?
A: 1710 nM

Q: And the GI50 (786-0)?
A: 6110 nM

Q: And the GI50 (A498)?
A: 458 nM

Q: And the GI50 (RXF 393)?
A: 496 nM

Q: What about the GI50 (SN12C) of the same compound?
A: 2170 nM

Q: What about the GI50 (TK-10) of the same compound?
A: 2100 nM

Q: And the GI50 [9]?
A: 2890 nM

Q: And the GI50 [10]?
A: 1840 nM

Q: And the GI50 (DU-145)?
A: 1880 nM

Q: What about the GI50 (MCF7) of the same compound?
A: 376 nM

Q: And the GI50 (MDA-MB-231)?
A: 1710 nM

Q: And the GI50 [11]?
A: 2030 nM

Q: And the GI50 (BT-549)?
A: 927 nM

Q: With `COc1ccc2[nH]cc(/C=C(\C#N)c3cc(OC)c(OC)c(OC)c3)c2c1` as the compound, how does the GI50 (HL-60(TB)) read?
A: 59 nM

Q: What about the GI50 (K562) of the same compound?
A: 44 nM

Q: And the GI50 (MOLT-4)?
A: 198 nM

Q: What about the GI50 (RPMI-8226) of the same compound?
A: 241 nM

Q: What about the GI50 (NCI-H226) of the same compound?
A: 170 nM

Q: What about the GI50 (NCI-H23) of the same compound?
A: 101 nM

Q: And the GI50 (NCI-H460)?
A: 37 nM

Q: What about the GI50 (HCC 2998) of the same compound?
A: 119 nM

Q: And the GI50 [1]?
A: 45 nM

Q: What about the GI50 [2] of the same compound?
A: 68 nM

Q: What about the GI50 (HT-29) of the same compound?
A: 38 nM

Q: What about the GI50 (KM12) of the same compound?
A: 44 nM

Q: What about the GI50 (SW-620) of the same compound?
A: 46 nM

Q: And the GI50 (SF-268)?
A: 2140 nM

Q: And the GI50 (SF-295)?
A: 42 nM

Q: What about the GI50 (SF-539) of the same compound?
A: 71 nM

Q: What about the GI50 (SNB-19) of the same compound?
A: 89 nM

Q: What about the GI50 (SNB-75) of the same compound?
A: 43 nM

Q: What about the GI50 (U-251) of the same compound?
A: 50 nM

Q: And the GI50 (LOX IMVI)?
A: 74 nM

Q: What about the GI50 (M14) of the same compound?
A: 52 nM

Q: And the GI50 (MDA-MB-435)?
A: 27 nM

Q: And the GI50 (SK-MEL-5)?
A: 36 nM

Q: What about the GI50 [3] of the same compound?
A: 59 nM

Q: And the GI50 (IGROV-1)?
A: 379 nM

Q: What about the GI50 [4] of the same compound?
A: 34 nM

Q: And the GI50 [5]?
A: 1350 nM

Q: What about the GI50 [6] of the same compound?
A: 516 nM

Q: What about the GI50 [7] of the same compound?
A: 148 nM

Q: What about the GI50 [8] of the same compound?
A: 37 nM

Q: What about the GI50 (SK-OV-3) of the same compound?
A: 56 nM

Q: And the GI50 (786-0)?
A: 85 nM

Q: What about the GI50 (A498) of the same compound?
A: 25 nM

Q: What about the GI50 (RXF 393) of the same compound?
A: 33 nM

Q: And the GI50 (SN12C)?
A: 715 nM

Q: And the GI50 (TK-10)?
A: 20100 nM

Q: What about the GI50 [9] of the same compound?
A: 1260 nM

Q: And the GI50 [10]?
A: 54 nM

Q: And the GI50 (DU-145)?
A: 153 nM

Q: What about the GI50 (MCF7) of the same compound?
A: 36 nM

Q: What about the GI50 (MDA-MB-231) of the same compound?
A: 299 nM

Q: What about the GI50 [11] of the same compound?
A: 124 nM

Q: What about the GI50 (BT-549) of the same compound?
A: 348 nM

Reference: ChEMBL document CHEMBL3407388, “Synthesis, anticancer activity and molecular docking studies on a series of heterocyclic trans-cyanocombretastatin analogues as antitubulin agents” (2015)
